How the values were obtained:
[1] = test system: CCRF-CEM; experiment: Compound was tested for antiviral activity by measuring its ability to inhibit HIV induced virus production in CEM cells; type: functional, Homo sapiens
[2] = test system: Human immunodeficiency virus type 1 (RF/HAT ISOLATE); experiment: Inhibition of HIV-1 RF viral production in MT-2 cells.; type: functional, Human immunodeficiency virus 1, MT2
[3] = test system: MT2; experiment: Inhibition of HIV-1 RF induced cytotoxicity in MT-2 cells; Inactive.; type: functional, cell-based
In short: (§1)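 MT-2 cells at 5×10^3 per well were infected with HIV-1 RF at MOI 0.005, chosen to give complete killing at 6 days. Triplicate wells received five half-log dilutions from 100 μM. After 6 days at 37 °C, XTT colorimetry gave viability. IC50 is the minimum concentration reducing CPE by 50%, calculated by semilog regression.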

[4] = test system: CCRF-CEM; experiment: Inhibition of HIV-1 RF induced cytotoxicity in CEM cells; Inactive.; type: functional, cell-based
In short: (§2)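 CEM cells at 5×10^3 per well were infected with HIV-1 RF at MOI 0.01, chosen to give complete cell killing by day 6. Five serial half-log dilutions starting at 100 μM were tested in triplicate. After 6 days at 37 °C, viability was read by XTT. IC50 is the minimum concentration inhibiting CPE by 50%, from semilog regression curve fitting.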

[5] = test system: CCRF-CEM; experiment: Compound was tested for antiviral activity by measuring its ability to inhibit HIV induced virus production in CEM cells; NT indicates nontoxic uM; type: functional, cell-based; conditions: Homo sapiens
In short: (§3)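 Cytotoxicity was measured in uninfected cells with drug, in CEM or MT-2 at 5×10^3 per well. There were five half-log dilutions up to 100 μM, the highest concentration, in triplicate. Cells were incubated 6 days at 37 °C and viability was read by XTT. TC25 is the minimum concentration cutting viability by 25%; NT means nontoxic up to 100 μM.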

[6] = test system: MT2; experiment: Compound was tested for antiviral activity by measuring its ability to inhibit HIV induced virus production in MT-2 cells; NT indicates nontoxic uM; type: functional, cell-based; in short: as §3
[7] = test system: CCRF-CEM; experiment: Compound was tested for antiviral activity by measuring its ability to inhibit HIV induced cell killing in CEM cells; type: functional, cell-based; conditions: Homo sapiens; in short: as §2
[8] = test system: MT2; experiment: Compound was tested for antiviral activity by measuring its ability to inhibit HIV induced cell killing in MT-2 cells; type: functional, cell-based; conditions: Homo sapiens; in short: as §1

Row | SMILES | TC25 [1] | TC25 [2] | IC50 [3] | IC50 [4] | TC25 [5] | TC25 [6] | IC50 [7] | TC25 ([6]; Homo sapiens) | IC50 [8] | NT [6]
1 | O=C1NC(=O)C(CSCc2ccc(Br)cc2)(CSCc2ccc(Br)cc2)N1 | 16 µM | 7 µM | Nontoxic up to 100uM | Nontoxic up to 100uM |  |  |  |  |  | 
2 | NC(CSCc1ccccc1)(CSCc1ccccc1)C(=O)O |  | 60 µM | Nontoxic up to 100uM | Nontoxic up to 100uM | Nontoxic up to 100uM |  |  |  |  | 
3 | O=C1NC(=O)C(CSCc2ccc(C(=O)O)cc2)(CSCc2ccc(C(=O)O)cc2)N1 |  |  | Nontoxic up to 100uM | Nontoxic up to 100uM | Nontoxic up to 100uM | Nontoxic up to 100uM |  |  |  | 
4 | O=C1NC(=O)C(COCc2ccccc2)(COCc2ccccc2)N1 | >100 µM | 87 µM | Nontoxic up to 100uM | Nontoxic up to 100uM |  |  |  |  |  | 
5 | N#Cc1ccc(CSCC2(CSCc3ccc(C#N)cc3)NC(=O)NC2=O)cc1 | 15 µM | 8 µM | Nontoxic up to 100uM |  |  |  | 25 µM |  |  | 
6 | O=C1NC(=O)C(CSC(=O)c2ccccc2)(CSC(=O)c2ccccc2)N1 | 31 µM | 5 µM | Nontoxic up to 100uM |  |  |  | 7 µM |  |  | 
7 | O=C1NC(=O)C(CSCC2CCCCC2)(CSCC2CCCCC2)N1 | 8 µM | 12 µM | Nontoxic up to 100uM | Nontoxic up to 100uM |  |  |  |  |  | 
8 | O=C1NC(=O)C(CSCCO)(CSCc2ccccc2)N1 (configuration not stated) |  |  | Nontoxic up to 100uM | Nontoxic up to 100uM | Nontoxic up to 100uM |  |  | Nontoxic up to 100uM |  | 
9 | O=C1NC(=O)C(CSCc2cccnc2)(CSCc2cccnc2)N1 |  |  | Nontoxic up to 100uM | Nontoxic up to 100uM | Nontoxic up to 100uM |  |  | Nontoxic up to 100uM |  | 
10 | O=C1NC(=O)C(CSCc2cccs2)(CSCc2cccs2)N1 |  | 17 µM | Nontoxic up to 100uM | Nontoxic up to 100uM | Nontoxic up to 100uM |  |  |  |  | 
11 | O=C1NC(=O)C(CSCc2ccc([N+](=O)[O-])cc2)(CSCc2ccc([N+](=O)[O-])cc2)N1 | 9 µM | 5 µM | Nontoxic up to 100uM |  |  |  | 19 µM |  |  | 
12 | O=C1NC(=O)C(CSCc2cccc3ccccc23)(CSCc2cccc3ccccc23)N1 |  |  | Nontoxic up to 100uM | Nontoxic up to 100uM | Nontoxic up to 100uM |  |  | Nontoxic up to 100uM |  | 
13 | O=C1NC(=O)C(CSCc2ccncc2)(CSCc2ccncc2)N1 |  | 45 µM | Nontoxic up to 100uM |  | Nontoxic up to 100uM |  | 53 µM |  |  | 
14 | O=C1NC(=O)C(CSCc2ccccc2)N1 (configuration not stated) | 5 µM | 2 µM |  | Nontoxic up to 100uM |  |  |  |  |  | 
15 | O=C1NC(=O)C(CSCc2ccccc2)(CSCc2ccccc2)N1 |  |  |  | Nontoxic up to 100uM | Nontoxic up to 100uM | Nontoxic up to 100uM |  |  | 17 µM | 
16 | O=C1NC(=O)C(CS)(CS)N1 | 3 µM | 0.8 µM | Nontoxic up to 100uM |  |  |  | 0.6 µM |  |  | 
17 | COC(=O)c1ccc(CSCC2(CSCc3ccc(C(=O)OC)cc3)NC(=O)NC2=O)cc1 | 25 µM | 10 µM | Nontoxic up to 100uM | Nontoxic up to 100uM |  |  |  |  |  | 
18 | O=C1NC(=O)C(CS)(CSCc2ccccc2)N1 (configuration not stated) | 34 µM | 50 µM |  | Nontoxic up to 100uM |  |  |  |  |  | 
19 | Nc1ccc(CSCC2(CSCc3ccc(N)cc3)NC(=O)NC2=O)cc1 |  | 16 µM |  |  | Nontoxic up to 100uM |  | 88 µM |  | 6 µM | 
20 | COc1ccc(CSCC2(CSCc3ccc(OC)cc3)NC(=O)NC2=O)cc1 | 6 µM | 6 µM | Nontoxic up to 100uM |  |  |  | 23 µM |  |  | 
21 | O=C1NC(=O)C(CSc2ccncc2)(CSc2ccncc2)N1 |  |  | Nontoxic up to 100uM | Nontoxic up to 100uM | Nontoxic up to 100uM |  |  |  |  | Nontoxic up to 100uM
22 | O=C1NC(=O)C(CSc2ccccc2)(CSc2ccccc2)N1 | 64 µM | 50 µM |  | Nontoxic up to 100uM |  |  |  |  |  | 
23 | S=C1NC(=S)C(CSCc2ccccc2)(CSCc2ccccc2)N1 | 16 µM | 16 µM |  | Nontoxic up to 100uM |  |  |  |  |  | 
24 | O=C1NC(=O)C(CSCc2ccccn2)(CSCc2ccccn2)N1 |  |  |  | Nontoxic up to 100uM | Nontoxic up to 100uM |  |  | Nontoxic up to 100uM | 81 µM | 
